The record followed here is ChEMBL document CHEMBL5370536, “Design, synthesis, and biological activity of dual monoamine oxidase A and heat shock protein 90 inhibitors, N-Methylpropargylamine-conjugated 4-isopropylresorcinol for glioblastoma” (Eur J Med Chem, 2023).

The target of assay [1] is T1, Amine oxidase [flavin-containing] A (Mus musculus, UniProt Q64133).
T1 sequence (Q64133 whole entry): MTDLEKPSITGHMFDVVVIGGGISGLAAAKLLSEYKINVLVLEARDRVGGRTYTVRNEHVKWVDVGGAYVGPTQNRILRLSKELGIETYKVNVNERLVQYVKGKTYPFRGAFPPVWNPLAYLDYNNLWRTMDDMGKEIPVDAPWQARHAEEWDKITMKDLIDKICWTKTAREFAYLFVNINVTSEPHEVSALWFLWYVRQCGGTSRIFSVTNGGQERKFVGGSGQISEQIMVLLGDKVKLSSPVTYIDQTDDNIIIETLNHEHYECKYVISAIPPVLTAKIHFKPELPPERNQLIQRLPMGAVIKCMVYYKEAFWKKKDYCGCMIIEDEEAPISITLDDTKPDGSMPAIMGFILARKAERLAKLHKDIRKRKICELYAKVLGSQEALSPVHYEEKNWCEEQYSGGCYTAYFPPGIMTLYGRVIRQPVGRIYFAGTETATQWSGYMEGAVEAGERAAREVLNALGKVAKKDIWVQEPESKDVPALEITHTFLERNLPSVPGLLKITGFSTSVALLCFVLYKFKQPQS
In words: Inhibition of MAO A in mouse GL26 cells preincubated for 20 mins followed by 14C-labeled 5-hydroxytryptamine addition and measured after 20 mins by scintillation counter analysis. The format is cell-based.

For assay [2], the system named is U-251. In words: Downregulation of HER2 expression in human Temozolomide-resistant U-251 cells incubated for 24 hrs by Western blot analysis. The format is functional, cell-based. The conditions noted are these: dose 0.1-3 µM.
For assay [3], the system named is GL26. In words: Downregulation of HER2 expression in mouse GL26 cells incubated for 24 hrs by Western blot analysis. The format is functional, cell-based. The following applies: dose 0.1-3 µM. For orientation: A western blot detects proteins with antibodies after separation by electrophoresis.
In assay [4] the test system is GL26. In words: Downregulation of Akt phosphorylation expression at Ser 473 residues in mouse GL26 cells incubated for 24 hrs by Western blot analysis. The format is functional, cell-based. The following applies: dose 0.1-3 µM.
Assay [5] concerns U-251. In words: Antiproliferative activity against human Temozolomide-resistant U-251 cells assessed as inhibition of cell growth measured after 48 hrs by MTT assay. The format is functional, cell-based. The conditions noted are these: U-251, 48 h. Summed up: (§1)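 Cells plated at 5×10³ per well 24 h before compound and grown in DMEM with 10% FBS at 37°C, 5% CO₂. After 48 h exposure, the medium was replaced with 0.5 mg/mL MTT for 3 h. Formazan was dissolved in DMSO and read at 570 nm.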
Background: Formazan colour is commonly taken as a measure of viable cells.

Assay [6] deals with U-251. In words: Downregulation of Akt phosphorylation expression at Ser 473 residues in human Temozolomide-resistant U-251 cells incubated for 24 hrs by Western blot analysis. The following applies: dose 0.1-3 µM. The format is functional, cell-based.
Assay [7] is described as follows: Antiproliferative activity against mouse GL26 cells assessed as inhibition of cell growth measured after 48 hrs by MTT assay. The format is functional, cell-based. The following applies: GL26, 48 h. Summed up:
as §1

The target of assay [8] is Heat shock protein HSP 90-alpha (Homo sapiens, UniProt P07900). In words: Inhibition of human recombinant HSP90alpha preincubated for 30 mins followed by FITC-GM addition and mesured after 3 hrs by fluorescence polarization assay.
Assay [9] deals with GL26. In words: Antitumor activity against mouse GL26 cells xenografted in C57BL/6J mouse model assessed as tumor growth inhibition at 10 mg/kg, ip administered daily for 14 days by caliper method. The following applies: time 14.0 day.
Assay [10] relates to GL26. As to the kind of experiment: Downregulation of Akt phosphorylation expression at Ser 473 residues in mouse GL26 cells at 0.1 to 3 uM incubated for 24 hrs by Western blot analysis. The format is functional, cell-based. The following applies: dose 0.1-3 µM. In a few lines:
(§2)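 GL26 and U251R cells were seeded at 3 × 10⁵ per well 24 h ahead, then treated in compound-containing medium for 24 h. Cells were washed twice in ice-cold PBS and lysed in RIPA buffer (150 mM NaCl, 1% Triton X-100, 0.5% deoxycholate, 0.1% SDS, 50 mM Tris pH 8.0) plus protease inhibitors. Lysate was cleared at 4°C, protein was quantified by BCA, and western blotting followed.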

Assay [11] concerns GL26. In words: Downregulation of IFN-gamma induced PD-L1 expression in mouse GL26 cells at 20 uM incubated for 24 hrs by flow cytometry analysis. The format is functional, cell-based. Summed up: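 GL26 cells were seeded at 3.6 × 10⁵ per well and exposed to compound, with or without 10 ng/mL IFN-γ, for 24 h. Cells were stained with goat anti-PD-L1 for 1 h, then FITC donkey anti-goat for 1 h. Surface FITC was read by flow cytometry, and MFI was normalized to the secondary-only control as an MFI ratio.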
In general terms: In flow cytometry, cells or beads pass a laser one at a time.

Assay [12] has as its system U-251. As to the kind of experiment: Downregulation of Akt phosphorylation expression at Ser 473 residues in human Temozolomide-resistant U-251 cells at 0.1 to 3 uM incubated for 24 hrs by Western blot analysis. The format is functional, cell-based. The conditions noted are these: dose 0.1-3 µM. In a few lines: as §2

Active and inactive are the calls of the source. The rule behind the calls is not given here.

On to `C#CCN(C)CCCOc1cccc(N(CC)C(=O)c2cc(C(C)C)c(O)cc2O)c1Cl`, for which the IC50 (commonly the concentration that gives 50% inhibition) in [1] is 2.27 µM.
On the same count and under the same terms, under `C#CCN(C)CCCOc1cc(N(CCC)C(=O)c2cc(C(C)C)c(O)cc2O)ccc1Cl` stands 0.86 µM.
On to `CC(C)c1cc(-c2n[nH]c(=O)n2-c2ccc3c(ccn3C)c2)c(O)cc1O` [GANETESPIB], for which the Activity entry in assay [2], in assay [3], in [4] and in assay [6] was “Dose-Dependent Effect” throughout. Besides, the half-maximal inhibitory concentration (IC50) in [5] and in assay [1] was greater than 10 µM throughout.
`C#CCN(C)CCCOc1ccc(N(CCC)C(=O)c2cc(C(C)C)c(O)cc2O)cc1Cl`: the IC50 is 8.42 µM in [7], greater than 10 µM in assay [5], 3.86 µM in assay [1] and 0.17 µM in assay [8].
In assay [1], `C#CCN(C)CCCOc1cccc(N(C)C(=O)c2cc(C(C)C)c(O)cc2O)c1Cl` had an IC50 greater than 10 µM.
For the compound `C#CCN(C)CCCOc1cc(NC(=O)c2cc(C(C)C)c(O)cc2O)ccc1Cl`, the 50% inhibitory concentration (IC50) in assay [1] worked out at 2.36 µM.
With `C#CCN(C)CCCOc1ccc(Cl)cc1Cl` [CLORGILINE], the outcome in [9] was inactive. For the same compound, the IC50 in assay [7] was greater than 100 µM. Moreover, the result in [10], in assay [11] and in assay [12] was Active.
